Source: PubChem BioAssay (several laboratories)
HEK293 NFkB inh – inhibitors of the PMA/ionomycin-induced NF-kB reporter in HEK293 cells | inhibition, % at 3 µM | AID 465 | HEK-293 NF-kB luciferase reporter, luminescence | actives 0.21% (n = 62,000);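 active = inhibition above the mean of all tested compounds plus 3 SD, cut at about 40% in these data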;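 also: 0% = stimulated DMSO wells and 100% = 10 µM reference inhibitor 5653914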
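System – HEK-293 cells with stable firefly luciferase reporter driven by four HIV NF-kB elements · Doses – one dose, 3 µM · Schedule – 1 h compound pre-incubation, 16 h PMA/ionomycin at 37 °C · Technique – luminescence from luciferase substrate reagent · Measure – percent inhibition normalized per plate to DMSO and reference-inhibitor controls · Replicates – tested once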
D1 allo mod – D1 dopamine receptor (human) allosteric modulation; HEK293 D1, CRE-luciferase, dopamine EC30 potentiation; actives deviate in either direction; B-score at 10 µM; P21728; actives 5.9% (n = 58,000);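 active = luminescence count or its row- and column-corrected plate score outside the 99.7% band of the plate's sample wells, on either side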
Target sequence (P21728 whole entry, looked up): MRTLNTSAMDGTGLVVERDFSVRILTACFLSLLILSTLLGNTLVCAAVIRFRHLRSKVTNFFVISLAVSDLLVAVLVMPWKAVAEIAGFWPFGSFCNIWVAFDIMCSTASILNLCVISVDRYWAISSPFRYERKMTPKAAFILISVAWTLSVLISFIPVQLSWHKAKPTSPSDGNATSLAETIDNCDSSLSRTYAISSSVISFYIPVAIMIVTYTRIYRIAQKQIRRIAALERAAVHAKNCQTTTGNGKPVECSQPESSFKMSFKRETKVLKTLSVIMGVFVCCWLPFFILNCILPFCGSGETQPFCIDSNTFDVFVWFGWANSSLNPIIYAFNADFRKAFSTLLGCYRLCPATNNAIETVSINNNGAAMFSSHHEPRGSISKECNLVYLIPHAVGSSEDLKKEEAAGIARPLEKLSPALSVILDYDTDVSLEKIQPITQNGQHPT
M1 antagonist – antagonists of rat M1 muscarinic receptor; P08482; CHO-M1 cells, Fluo-4 calcium, ACh EC80 antagonist mode; hits give low values; B-score at 10 µM; AID 628; actives 3.4% (n = 64,000);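 active = calcium fluorescence response, raw or row-and-column corrected B-score, differing from the plate sample mean either way at a set confidence level, mostly lower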
M1 agonist – activates the M1 muscarinic receptor; CHO-M1 cells, Fluo-4 calcium fluorescence, agonist mode; hits give high values; B-score at 10 µM; actives 3% (n = 64,000); AID 626;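 active = fluorescence rise, raw or as B-score row- and column-corrected plate score, outside the 99.7% band of its plate's samples, either direction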
DAT uptake mod – human DAT dopamine uptake with cocaine, either direction. Q01959. LLC-PK1 hDAT cells, [14C]-dopamine uptake with cocaine IC80; actives deviate in either direction. B-score at 10 µM. actives 1.3% (n = 110,000). AID 449768;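 active = Z score or B-score, a plate-position-corrected score, falls beyond the plate's 99.7% confidence bounds, in either direction; inactive = both scores lie inside the 99.7% bounds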;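 also: scored against the spread of the other compound wells on the same plate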
BAP1 inh – human BAP1 deubiquitinase inhibition; calls only at 20 µM; recombinant BAP1, Ub-AMC hydrolysis fluorescence kinetic; hits give low values; Q92560; actives 0.48% (n = 72,000);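 active = activity remaining at or below 50% of control, provided the compound also passes the data quality filters; inactive = the rest, including low values that fail the filters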;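 also: 100% = DMSO wells rate and 0% = substrate alone blank rate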
* marks the source's active call; other numbers are inactive results; i = inactive; · = no result given; + = active, no number. Rows were chosen to be rich in hits. Some 7.2% of all compounds tested hit in one or more screens of this group.

SMILES	HEK293 NFkB inh	D1 allo mod	M1 antagonist	M1 agonist	DAT uptake mod	BAP1 inh
COc1ccc(C(NC(C)=O)c2ccc3cccnc3c2O)c(OC)c1 (stereo not given)	31	1.9	0.16	0.86	1*	i
CCN(CC)c1ccc(Nc2nc(N3CCOCC3)c3ccccc3n2)cc1	·	·	·	·	-0.021	·
C=CCn1c(NCc2cc(C)ccc2O)nc2ccccc21	1	-0.94	-0.74	-0.76	0.96	i
CCN1CCN(C(c2cccs2)C(C)NC(=O)c2ccco2)CC1 (stereo not given)	4	-1.4*	-2.2	-0.031	-0.65	i
COc1ccc2cc(CN(Cc3cccnc3)Cc3nnnn3Cc3ccccc3)c(=O)[nH]c2c1	17	0.7	0.21	-0.0073	2.2*	i
Cc1nc2oc3c(NCc4ccccc4)ncnc3c2c2c1COC(C)(C)C2	26	8.5*	2.1	-0.21	·	i
CCOC(=O)c1c(NCC2CCCO2)c2ccccc2[nH]c1=O (stereo not given)	·	·	·	·	0.91	·
CC1CCN(C(=O)c2ccc3c(c2)OCCO3)CC1	12	0.21	-0.043	-0.25	6.7*	i
Cc1ccc(S(=O)(=O)NCc2ccc(C(=O)N3CCN(c4ccccn4)CC3)cc2)cc1	6	·	2.4*	4	0.17	i
CS(=O)(=O)Nc1ccccc1C(=O)Nc1cc(Cl)cc(Cl)c1	·	·	·	·	0.01	·
COc1ccc(NC(=O)Cn2nc(C(F)(F)F)c3c2CCCC3)cc1OC	·	·	·	·	0.2	·
CCC1(C)Cc2ccccc2-c2nc(NCCO)[nH]c(=O)c21 (stereo not given)	·	·	·	·	-2.9*	·
Oc1cc(O)cc(/C=C/c2ccc(O)c(O)c2)c1	·	·	·	·	·	+
Cc1cccc(NC(=O)CCNS(=O)(=O)c2cccc3nsnc23)c1	9	0.63	0	-0.32	1.8*	·
Cc1c(Cl)cccc1-c1ccc(C(=O)Nc2ccc(Br)cn2)o1	·	·	·	·	·	i
COc1ccc(CNc2nc3nc(C)c(Cl)c(C)n3n2)cc1OC	-3	6.2*	-0.14	0.65	1.1	i
Cc1ccc(OCc2nn3c(-c4ccco4)nnc3s2)cc1	13	-0.079	-0.19	-0.12	-0.27	i
CCOc1ccccc1N(CC(=O)Nc1cc(OC)ccc1OC)S(C)(=O)=O	·	·	·	·	-9.1*	·
CCC(=O)Nc1c(C#N)c2nc3ccccc3nc2n1-c1ccc(C)cc1	2	1.9	0.42	4.3*	·	i
O=C(Nc1cccc2ccccc12)c1sc2cccc(Cl)c2c1Cl	·	·	·	·	·	i
Cc1ccc2sc(-c3ccc(NC(=O)COc4ccccc4)cc3)nc2c1	·	·	·	·	·	i
O=S1(=O)N=C(N2CCCc3ccccc32)c2ccccc21	18	0.93	-0.35	-0.43	-2.3	i
CCn1c(=O)n(CCOC)c(=O)c2c3c(sc21)CCCC3	12	6.3*	-0.5	0.19	-0.56	i
CCOC(=O)N1CCC(NC(=O)CSCc2cnn(-c3ccccc3)c2-n2cccc2)CC1	12	-0.9	-0.26	0.63	3.2*	i
Cc1ccc(NC(=O)c2cc(Cl)nc3ccccc23)cc1	·	·	·	·	-2.5*	·
SMILES	HEK293 NFkB inh	D1 allo mod	M1 antagonist	M1 agonist	DAT uptake mod	BAP1 inh
C=C(C)COc1ccc(-c2[nH]ncc2-c2ccc(OC)c(OC)c2)c(O)c1	58*	4.4	0.086	1.6	1	i
CC(C)CN(CC(C)C)C(=O)CN1C(=O)c2ccccc2C1=O	·	·	·	·	·	i
CCOC(=O)c1ccc(NC(=O)Nc2ccc3c(c2)OCCO3)cc1	2	-2.4*	-0.75	-0.4	1.4	i
CC1=CC(C#N)(C#N)C(C#N)(C#N)C(c2ccccc2)N1 (stereo not given)	7	0.11	-0.28	25*	-0.3	·
CC1CC(C)CN(S(=O)(=O)c2ccc(C(=O)Nc3cccc(-c4nc5ccccc5s4)c3)cc2)C1 (stereo not given)	·	·	·	·	·	i
COc1ccc(C2C=C(c3ccc(Cl)cc3)Nc3nc(NC(C)=O)nn32)cc1 (stereo not given)	·	·	-1.7	235*	·	i
O=C(CN1CCCC(O)C1)N1c2ccccc2C=Cc2ccccc21 (stereo not given)	·	·	·	·	·	i
CSc1ccc(C2Nc3ccccc3-c3cc(C)nn32)cc1 (stereo not given)	-4	0.94	-0.0041	0.011	0.042	i
CCN(CC)CCn1c(NC(C)=O)nc2ccccc21	·	·	·	·	·	i
O=C1C(Nc2cccc(O)c2)=C(N2CCCCC2)C(=O)c2ccccc21	·	·	·	·	-2.7*	·
CCC(C)(Nc1ccc(C)cc1)c1nnnn1-c1c(C)cccc1C (stereo not given)	·	·	·	·	·	i
O=C1CSC(c2ccccc2[N+](=O)[O-])N1 (stereo not given)	·	·	·	·	·	i
CCN(CC)C(=O)Cn1c(=O)n(-c2ccccc2)c(=O)n1CC(=O)N(CC)CC	20	-0.14	-0.24	0.83	-9.6*	i
O=S(=O)(c1ccsc1)c1cccs1	·	·	·	·	·	i
Cc1ccc(Cn2nnc3c(=O)[nH]c(C4CCN(S(=O)(=O)c5ccc(F)cc5)CC4)nc32)cc1	17	0.0021	0.59	-0.84	·	·
N=c1c2c(-c3ccccc3)c(-c3ccccc3)n(Cc3ccco3)c2ncn1CCO	·	·	·	·	0.35	·
CCN1C(=S)SC(=O)C1=C1C=C(C)N(CCOC)C(C)=C1	-42	-4*	-0.7	44*	·	·
c1ccc(CNn2c(N3CCOCC3)nc3ccccc32)cc1	-7	-3.3*	-2	-0.63	-0.46	i
CN(C1=NC(=O)C(CC(=O)Nc2ccc(Br)cc2)S1)c1ccc(O)cc1 (stereo not given)	14	-3.8*	1	-0.12	-4*	i
COc1ccc(CC(=O)Nc2ccc(-c3cn4ccccc4n3)cc2)cc1OC	·	·	·	·	-0.41	·
CCOC(=O)c1c(C)[nH]c(C(=O)CSc2ccccc2)c1C	-50	-2.9*	-0.17	-2	-1.9	i
O=C1c2cccnc2C(Nc2ccc(S(=O)(=O)N3CCCCC3)cc2)N1Cc1ccccc1 (stereo not given)	9	-1.4*	-1.2	2.5	1	i
CCCn1c(SCC(=O)N2CCN(c3ccccc3)CC2)nc2ccccc2c1=O	1	-1.1	1.9*	0.91	0.22	i
CCOC(=O)c1cc(=O)n2nc(-c3ccc(C)cc3)nc2s1	16	-1.1	0.37	-0.28	-8.4*	·
CCOC(=O)C(NC(C)=O)(Nc1ccc(S(=O)(=O)Nc2cc(C)on2)cc1)C(F)(F)F (stereo not given)	·	·	·	·	-0.61	·
CCCc1ccc(-c2ccc(F)c(N)c2)nc1	4	-7.4*	-1	-1	0.55	i
Cn1c(SCc2cccc3ccccc23)nnc1-c1ccco1	-2	0.13	-0.16	-0.11	2.7*	i
Cc1ccc(S(=O)(=O)NC(C)C(=O)O)cc1 (stereo not given)	·	·	·	·	·	i
c1ccc2nc(-c3nc4ccccc4o3)ccc2c1	-22	-3.9*	-0.49	-1.7	-0.83	·
